This test relates to Influenza A virus. Description: Antiviral activity against oseltamivir-resistant Influenza A virus A/WSN/1933(H1N1) infected in MDCK cells assessed as protection against virus-induced cytopathic effect after 48 hrs by CellTiter 96 AQueous Non-Radioactive cell proliferation assay. The test is classed as functional, organism-based. The essentials: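 Virus stock (100 TCID50, TCID50 set by serial dilution on MDCK and Reed–Müench) mixed 1:1 with inhibitor at varied concentrations, then used to infect MDCK cells (1 × 10^5 cells/mL) grown in DMEM with 10% FBS. Incubated 48 h, 37 °C, 5% CO2. CPE read by MTS-type reagent, 15 min, A490. EC50 from curve fit of % CPE vs concentration; mean ± SD of three experiments.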
(In general: Cytopathic effects are the visible damage that an infection or toxin causes in cultured cells.)

As for `CCC(CC)[C@H](NC(C)=O)[C@@H]1C=C(P(=O)(O)O)C[C@H]1NC(=N)N`, the EC50 – broadly, the concentration needed to bring the measured effect to its halfway point – was 50.3 nM.
For `CCC(CC)O[C@@H]1C=C(C(=O)O)C[C@H](N)[C@H]1NC(C)=O` [OSELTAMIVIR CARBOXYLATE], the EC50 was 5.5 nM.
As for `CCCCCCOP(=O)(O)[C@@H]1C[C@@H]([C@@H](NC(C)=O)C(CC)CC)[C@H](NC(=N)N)C1`, the figure is 43.2 nM.
In the case of `CCC(CC)[C@H](NC(C)=O)[C@@H]1[C@H](O)[C@@H](C(=O)O)C[C@H]1NC(=N)N` [PERAMIVIR ANHYDROUS] it was 1.5 nM; in that of `CCC(CC)[C@H](NC(C)=O)[C@@H]1C[C@@H](P(=O)(O)O)C[C@H]1NC(=N)N`, 343 nM.
Regarding `CCOP(=O)(O)[C@H]1C[C@@H](NC(=N)N)[C@H]([C@@H](NC(C)=O)C(CC)CC)[C@@H]1O`, the EC50 came out at 66.5 nM.
As for `CCCCCCOP(=O)(O)[C@H]1C[C@@H](NC(=N)N)[C@H]([C@@H](NC(C)=O)C(CC)CC)[C@@H]1O`, the EC50 came out at 18.6 nM.
As for `CCCCCCOP(=O)(O)C1=C[C@@H]([C@@H](NC(C)=O)C(CC)CC)[C@H](NC(=N)N)C1`, the EC50 stood at 18.5 nM.
In the case of `CCC(CC)[C@H](NC(C)=O)[C@@H]1[C@H](O)[C@@H](P(=O)(O)O)C[C@H]1NC(=N)N` it was 260 nM; in that of `CCOP(=O)(O)[C@@H]1C[C@@H]([C@@H](NC(C)=O)C(CC)CC)[C@H](NC(=N)N)C1`, 88.7 nM; in that of `CCOP(=O)(O)C1=C[C@@H]([C@@H](NC(C)=O)C(CC)CC)[C@H](NC(=N)N)C1`, 19.1 nM.
For `CC(=O)N[C@H]1[C@H]([C@H](O)[C@H](O)CO)OC(C(=O)O)=C[C@@H]1NC(=N)N` [ZANAMIVIR], the EC50 came out at 16.3 nM.

The values above are taken from ChEMBL document CHEMBL3817747 (J Med Chem, 2016).
